{"source": "ChEMBL document CHEMBL1255300", "about": "“Pharmacodynamics of the antibacterial effect and emergence of resistance to tomopenem, formerly RO4908463/CS-023, in an in vitro pharmacokinetic model of Staphylococcus aureus infection” (Antimicrob Agents Chemother, 2008)", "key": {"Staphylococcus aureus [1]": {"test_system": "Staphylococcus aureus", "assay": "T>MIC for static effect in methicillin-resistant Staphylococcus aureus 33922 in in vitro pharmacokinetic model after 24 hrs using 10^6 CFU/ml inoculum", "assay_type": "functional"}, "Staphylococcus aureus [2]": {"test_system": "Staphylococcus aureus", "assay": "Antibacterial activity against methicillin-resistant Staphylococcus aureus 33922 infected in in vitro pharmacokinetic model assessed as reduction in viable count at 750 mg, iv every 8 hrs measured after 24 hrs using 10^8 CFU/ml inoculum", "assay_type": "functional"}, "Staphylococcus aureus [3]": {"test_system": "Staphylococcus aureus", "assay": "Antibacterial activity against methicillin-sensitive Staphylococcus aureus", "assay_type": "functional"}, "Staphylococcus aureus [4]": {"test_system": "Staphylococcus aureus", "assay": "T>MIC for 3-log drop in count in methicillin-sensitive Staphylococcus aureus 5956 in in vitro pharmacokinetic model after 24 hrs using 10^8 CFU/ml inoculum", "assay_type": "functional", "method_in_brief": "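Dose-ranging: 7–13 simulated regimens per strain giving T>MIC of 0–100% (MIC from 10% MHB), at 106 or 10^8 CFU/ml as stated.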"}, "Staphylococcus aureus [5]": {"test_system": "Staphylococcus aureus", "assay": "T>MIC for 2-log drop in count in methicillin-resistant Staphylococcus aureus 33815 in in vitro pharmacokinetic model after 24 hrs using 10^8 CFU/ml inoculum", "assay_type": "functional"}, "Staphylococcus aureus [6]": {"test_system": "Staphylococcus aureus", "assay": "T>MIC for 2-log drop in count in methicillin-resistant Staphylococcus aureus 33922 in in vitro pharmacokinetic model after 24 hrs using 10^6 CFU/ml inoculum", "assay_type": "functional"}, "Staphylococcus aureus [7]": {"test_system": "Staphylococcus aureus", "assay": "Antibacterial activity against methicillin-resistant Staphylococcus aureus 33922 infected in in vitro pharmacokinetic model assessed as reduction in viable count at 750 mg, iv every 8 hrs measured after 36 hrs using 10^6 CFU/ml inoculum", "assay_type": "functional"}, "Staphylococcus aureus [8]": {"test_system": "Staphylococcus aureus", "assay": "T>MIC in methicillin-resistant Staphylococcus aureus 33815 infected in vitro pharmacokinetic model at 750 mg, iv every 8 hrs", "assay_type": "functional"}, "Staphylococcus aureus [9]": {"test_system": "Staphylococcus aureus", "assay": "Antibacterial activity against methicillin-sensitive Staphylococcus aureus 5956 infected in in vitro pharmacokinetic model assessed as reduction in viable count at 1500 mg, iv every 8 hrs measured after 24 hrs using 10^6 CFU/ml inoculum", "assay_type": "functional"}, "Staphylococcus aureus [10]": {"test_system": "Staphylococcus aureus", "assay": "Antibacterial activity against methicillin-resistant Staphylococcus aureus 33815 in in vitro pharmacokinetic model assessed as viable count at 2 times of MIC", "assay_type": "functional", "method_in_brief": "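Preexposure population analysis profile: model sample at time zero plated on nutrient agar with tomopenem at multiples of the MIC. Growth counted as log CFU/ml, detection limit 2 log10.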"}, "Staphylococcus aureus [11]": {"test_system": "Staphylococcus aureus", "assay": "AUBKC (0 to 24 hrs) in methicillin-resistant Staphylococcus aureus 33827 infected in in vitro pharmacokinetic model at 1500 mg, iv every 8 hrs using 10^8 CFU/ml inoculum", "assay_type": "functional", "method_in_brief": "(§1)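 Single-compartment dilutional in vitro PK model at 37°C in 10% Mueller-Hinton broth, stirred, flow 132 ml/h. […] Inoculum 10^6 CFU/ml added 45 min before dosing, or 10^8 CFU/ml run overnight. Viable counts with β-lactamase neutralisation. AUBKC by log-linear trapezoidal rule, at least triplicate.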"}, "Staphylococcus aureus [12]": {"test_system": "Staphylococcus aureus", "assay": "AUBKC (0 to 48 hrs) in methicillin-resistant Staphylococcus aureus 33815 infected in in vitro pharmacokinetic model at 1500 mg, iv every 8 hrs using 10^6 CFU/ml inoculum", "assay_type": "functional", "method_in_brief": "as §1"}, "Staphylococcus aureus [13]": {"test_system": "Staphylococcus aureus", "assay": "T>MIC for 3-log drop in count in methicillin-resistant Staphylococcus aureus 33827 in in vitro pharmacokinetic model after 24 hrs using 10^8 CFU/ml inoculum", "assay_type": "functional"}, "Staphylococcus aureus [14]": {"test_system": "Staphylococcus aureus", "assay": "T>MIC in methicillin-sensitive Staphylococcus aureus 5956 infected in vitro pharmacokinetic model at 750 mg, iv every 8 hrs", "assay_type": "functional"}, "Staphylococcus aureus [15]": {"test_system": "Staphylococcus aureus", "assay": "Antibacterial activity against methicillin-resistant Staphylococcus aureus 33820 in in vitro pharmacokinetic model assessed as viable count at 4 times of MIC", "assay_type": "functional", "method_in_brief": "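Population analysis before drug exposure (time 0). Model samples were plated on nutrient agar without drug and with tomopenem at 2×, 4× and 6× MIC (10% MHB MIC), and growth was recorded as log CFU/ml. Detection limit 2 log10.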"}, "Staphylococcus aureus [16]": {"test_system": "Staphylococcus aureus", "assay": "T>MIC for 4-log drop in count in methicillin-resistant Staphylococcus aureus 33815 in in vitro pharmacokinetic model after 24 hrs using 10^8 CFU/ml inoculum", "assay_type": "functional"}, "Staphylococcus aureus [17]": {"test_system": "Staphylococcus aureus", "assay": "Antibacterial activity against methicillin-resistant Staphylococcus aureus 33815 infected in in vitro pharmacokinetic model assessed as time required to 99% killing at 1500 mg, iv every 8 hrs using 10^8 CFU/ml inoculum", "assay_type": "functional", "method_in_brief": "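T99 and T99.9 were taken as the times for the count to fall 99% or 99.9% from time 0, using serial viable counts over 48 h. Inoculum was 10^8 CFU/ml, grown overnight in the model before dosing.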"}, "Staphylococcus aureus [18]": {"test_system": "Staphylococcus aureus", "assay": "Antibacterial activity against methicillin-resistant Staphylococcus aureus 33921 infected in in vitro pharmacokinetic model assessed as reduction in viable count at 1500 mg, iv every 8 hrs measured after 48 hrs using 10^6 CFU/ml inoculum", "assay_type": "functional", "method_in_brief": "(§2)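 Single-compartment dilutional in vitro PK model, 10% Mueller-Hinton broth, 37°C, stirred, dilution 132 ml/h. […] Inoculum 10^6 CFU/ml (added 45 min pre-dose) or 10^8 CFU/ml (run overnight). Viable counts by spiral plating, beta-lactamase neutralization, detection limit 10^2 CFU/ml. At least triplicate.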"}, "Staphylococcus aureus [19]": {"test_system": "Staphylococcus aureus", "assay": "Antibacterial activity against methicillin-resistant Staphylococcus aureus 33820 by 10% MH broth method", "assay_type": "functional", "method_in_brief": "(§3)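 Broth dilution MIC per CLSI, run in 10% Mueller-Hinton broth at nondoubling dilutions.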"}, "Staphylococcus aureus [20]": {"test_system": "Staphylococcus aureus", "assay": "Antibacterial activity against methicillin-resistant Staphylococcus aureus", "assay_type": "functional"}, "Staphylococcus aureus [21]": {"test_system": "Staphylococcus aureus", "assay": "AUBKC (0 to 48 hrs) in methicillin-sensitive Staphylococcus aureus 5956 infected in in vitro pharmacokinetic model at 1500 mg, iv every 8 hrs using 10^6 CFU/ml inoculum", "assay_type": "functional", "method_in_brief": "as §1"}, "Staphylococcus aureus [22]": {"test_system": "Staphylococcus aureus", "assay": "Antibacterial activity against methicillin-resistant Staphylococcus aureus 33827 by 10% MH broth method", "assay_type": "functional", "method_in_brief": "as §3"}, "Staphylococcus aureus [23]": {"test_system": "Staphylococcus aureus", "assay": "Antibacterial activity against methicillin-resistant Staphylococcus aureus 33922 infected in in vitro pharmacokinetic model assessed as reduction in viable count at 750 mg, iv every 8 hrs measured after 48 hrs using 10^6 CFU/ml inoculum", "assay_type": "functional"}, "Staphylococcus aureus [24]": {"test_system": "Staphylococcus aureus", "assay": "Antibacterial activity against methicillin-resistant Staphylococcus aureus 33815 infected in in vitro pharmacokinetic model assessed as reduction in viable count at 750 mg, iv every 8 hrs measured after 12 hrs using 10^6 CFU/ml inoculum", "assay_type": "functional", "method_in_brief": "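Single-compartment dilutional in vitro PK model, 37°C, stirred, in 10% Mueller-Hinton broth. […] Inoculum 10^6 CFU/ml from a 24-h plate culture was added 45 min before dosing. Viable counts by spiral plating on nutrient agar with β-lactamase neutralization. Log change was taken from time 0; detection limit 10^2 CFU/ml; at least triplicate.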"}, "Staphylococcus aureus [25]": {"test_system": "Staphylococcus aureus", "assay": "Antibacterial activity against methicillin-resistant Staphylococcus aureus 33827 infected in in vitro pharmacokinetic model assessed as reduction in viable count at 750 mg, iv every 8 hrs measured after 36 hrs using 10^8 CFU/ml inoculum", "assay_type": "functional", "method_in_brief": "as §2"}, "Staphylococcus aureus [26]": {"test_system": "Staphylococcus aureus", "assay": "Antibacterial activity against methicillin-resistant Staphylococcus aureus 33815 assessed as viable count at 4 times of MIC after 48 hrs using 10^6 CFU/ml inoculum", "assay_type": "functional, organism-based", "method_in_brief": "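Population analysis during tomopenem dose-ranging runs in the in vitro PK model (10^6 CFU/ml, T>MIC 0-100%). […] Growth counted as log CFU/ml, detection limit 2 log10.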"}}, "note": "The source made the active and inactive calls. The calls are words filed in the database; no cut-off is given here."}
{"smiles": "C[C@@H](O)[C@H]1C(=O)N2C(C(=O)O)=C(S[C@H]3C[C@@H](C(=O)N4CC[C@H](NC(=O)CNC(=N)N)C4)N(C)C3)[C@H](C)[C@H]12", "note": "[TOMOPENEM]", "values": [{"measurement": "fT>MIC", "setting": "Staphylococcus aureus [1]", "result": 1.3, "unit": "%"}, {"measurement": "log10CFU/ml", "setting": "Staphylococcus aureus [2]", "result": 5}, {"measurement": "MIC50", "setting": "Staphylococcus aureus [3]", "result": 0.12, "unit": "mg/L"}, {"measurement": "MIC90", "setting": "Staphylococcus aureus [3]", "result": 0.12, "unit": "mg/L"}, {"measurement": "fT>MIC", "setting": "Staphylococcus aureus [4]", "result": 12.8, "unit": "%"}, {"measurement": "fT>MIC", "setting": "Staphylococcus aureus [5]", "result": 2, "unit": "%"}, {"measurement": "fT>MIC", "setting": "Staphylococcus aureus [6]", "result": 5.4, "unit": "%"}, {"measurement": "log10CFU/ml", "setting": "Staphylococcus aureus [7]", "result": 4}, {"measurement": "fT>MIC", "setting": "Staphylococcus aureus [8]", "result": 73, "unit": "%"}, {"measurement": "log10CFU/ml", "setting": "Staphylococcus aureus [9]", "result": 4.4}, {"measurement": "log10CFU/ml", "setting": "Staphylococcus aureus [10]", "result": "<2"}, {"measurement": "AUBC", "setting": "Staphylococcus aureus [11]", "result": 84.4, "unit": "log10CFU/ml.hr"}, {"measurement": "AUBC", "setting": "Staphylococcus aureus [12]", "result": 12.5, "unit": "log10CFU/ml.hr"}, {"measurement": "fT>MIC", "setting": "Staphylococcus aureus [13]", "result": 59.3, "unit": "%"}, {"measurement": "fT>MIC", "setting": "Staphylococcus aureus [14]", "result": 100, "unit": "%"}, {"measurement": "log10CFU/ml", "setting": "Staphylococcus aureus [15]", "result": "<2"}, {"measurement": "fT>MIC", "setting": "Staphylococcus aureus [16]", "result": 6.5, "unit": "%"}, {"measurement": "Time", "setting": "Staphylococcus aureus [17]", "result": 16, "unit": "h"}, {"measurement": "log10CFU/ml", "setting": "Staphylococcus aureus [18]", "result": 3.7}, {"measurement": "MIC", "setting": "Staphylococcus aureus [19]", "result": 6, "unit": "mg/L"}, {"measurement": "MIC50", "setting": "Staphylococcus aureus [20]", "result": 2, "unit": "mg/L"}, {"measurement": "MIC90", "setting": "Staphylococcus aureus [20]", "result": 4, "unit": "mg/L"}, {"measurement": "AUBC", "setting": "Staphylococcus aureus [21]", "result": 22.7, "unit": "log10CFU/ml.hr"}, {"measurement": "MIC", "setting": "Staphylococcus aureus [22]", "result": 0.75, "unit": "mg/L"}, {"measurement": "log10CFU/ml", "setting": "Staphylococcus aureus [23]", "result": 3.9}, {"measurement": "log10CFU/ml", "setting": "Staphylococcus aureus [24]", "result": 4.2}, {"measurement": "log10CFU/ml", "setting": "Staphylococcus aureus [25]", "result": 5}, {"measurement": "Activity", "setting": "Staphylococcus aureus [26]", "result": "Active"}]}
